Measured values as given in ChEMBL document CHEMBL1136530, “Synthesis, stereochemical assignment and biological activity of a novel series of C-4" modified aza-macrolides” (2003).
≈ marks a conversion by molar mass, not a printed value.

Key:
Assay type in all cases: functional
[1] = tested on: Pasteurella multocida; experiment: Minimum inhibitory concentration against Pasteurella multocida
Procedure, shortened: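 P. multocida strain 59A0067 (turkey origin), grown overnight on BHI plates; colonies in saline at OD625 0.09 (0.5 McFarland), diluted 1:100 in BHI broth. Two-fold serial dilutions in BHI microdilution, about 5×10⁵ cfu/mL final, 37 °C for 18 h. MIC is the lowest concentration with A600 ≤ 0.025.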

[2] = tested on: Mus musculus; experiment: In vivo effective dose against Pasteurella multocida infection in mouse
Procedure, shortened: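 Mice infected with P. multocida serotype 5A. Subcutaneous dosing 0.5 h post-infection at 5 to 80 mg/kg. ED50 calculated from the number of mice surviving four days after infection.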

[3] = tested on: Escherichia coli; experiment: Minimum inhibitory concentration against Escherichia coli

| MIC [1] | MIC [3] | SMILES | ED50 [2] |
| --- | --- | --- | --- |
| 0.1 µg/mL (≈ 0.12 µM) | 0.39 µg/mL (≈ 0.47 µM) | CC[C@H]1OC(=O)[C@H](C)[C@@H](O[C@H]2C[C@@](C)(OC)[C@@](O)(C#CCN(C)C)[C@H](C)O2)[C@H](C)[C@@H](O[C@@H]2O[C@H](C)C[C@H](N(C)C)[C@H]2O)[C@](C)(O)C[C@@H](C)CN(C)[C@H](C)[C@@H](O)[C@]1(C)O | 40 mg/kg |
| 0.2 µg/mL (≈ 0.254 µM) | 1.56 µg/mL (≈ 1.98 µM) | CC#C[C@@]1(O)[C@H](C)O[C@@H](O[C@H]2[C@H](C)[C@@H](O[C@@H]3O[C@H](C)C[C@H](N(C)C)[C@H]3O)[C@](C)(O)C[C@@H](C)CN(C)[C@H](C)[C@@H](O)[C@](C)(O)[C@@H](CC)OC(=O)[C@@H]2C)C[C@@]1(C)OC | 42 mg/kg |
| 0.2 µg/mL (≈ 0.263 µM) | 1.56 µg/mL (≈ 2.05 µM) | C=C[C@@]1(O)[C@H](C)O[C@@H](O[C@H]2[C@H](C)[C@@H](O[C@@H]3O[C@H](C)C[C@H](N(C)C)[C@H]3O)[C@](C)(O)C[C@@H](C)CN[C@H](C)[C@@H](O)[C@](C)(O)[C@@H](CC)OC(=O)[C@@H]2C)C[C@@]1(C)OC | 66 mg/kg |
| 0.2 µg/mL (≈ 0.259 µM) | 1.56 µg/mL (≈ 2.02 µM) | CC#C[C@@]1(O)[C@H](C)O[C@@H](O[C@H]2[C@H](C)[C@@H](O[C@@H]3O[C@H](C)C[C@H](N(C)C)[C@H]3O)[C@](C)(O)C[C@@H](C)CN[C@H](C)[C@@H](O)[C@](C)(O)[C@@H](CC)OC(=O)[C@@H]2C)C[C@@]1(C)OC | 21 mg/kg |
| 0.2 µg/mL (≈ 0.262 µM) | 1.56 µg/mL (≈ 2.04 µM) | CC[C@H]1OC(=O)[C@H](C)[C@@H](O[C@H]2C[C@@](C)(OC)[C@@](O)(CC)[C@H](C)O2)[C@H](C)[C@@H](O[C@@H]2O[C@H](C)C[C@H](N(C)C)[C@H]2O)[C@](C)(O)C[C@@H](C)CN[C@H](C)[C@@H](O)[C@]1(C)O | 61 mg/kg |
| 0.05 µg/mL (≈ 0.0603 µM) | 0.39 µg/mL (≈ 0.47 µM) | CC[C@H]1OC(=O)[C@H](C)[C@@H](O[C@H]2C[C@@](C)(OC)[C@@](O)(c3nccn3C)[C@H](C)O2)[C@H](C)[C@@H](O[C@@H]2O[C@H](C)C[C@H](N(C)C)[C@H]2O)[C@](C)(O)C[C@@H](C)CN(C)[C@H](C)[C@@H](O)[C@]1(C)O |  |
| < 0.1 µg/mL | 1.56 µg/mL (≈ 2.09 µM) | CC[C@H]1OC(=O)[C@H](C)[C@@H](O[C@H]2C[C@@](C)(OC)[C@@]3(CO3)[C@H](C)O2)[C@H](C)[C@@H](O[C@@H]2O[C@H](C)C[C@H](N(C)C)[C@H]2O)[C@](C)(O)C[C@@H](C)CN[C@H](C)[C@@H](O)[C@]1(C)O | 31 mg/kg |
| 0.05 µg/mL (≈ 0.0612 µM) | 0.39 µg/mL (≈ 0.477 µM) | CC[C@H]1OC(=O)[C@H](C)[C@@H](O[C@H]2C[C@@](C)(OC)[C@@](O)(C#CCOC)[C@H](C)O2)[C@H](C)[C@@H](O[C@@H]2O[C@H](C)C[C@H](N(C)C)[C@H]2O)[C@](C)(O)C[C@@H](C)CN(C)[C@H](C)[C@@H](O)[C@]1(C)O | 29 mg/kg |
| 0.39 µg/mL (≈ 0.48 µM) | 3.13 µg/mL (≈ 3.85 µM) | CC[C@H]1OC(=O)[C@H](C)[C@@H](O[C@H]2C[C@@](C)(OC)[C@@](O)(c3cccnc3)[C@H](C)O2)[C@H](C)[C@@H](O[C@@H]2O[C@H](C)C[C@H](N(C)C)[C@H]2O)[C@](C)(O)C[C@@H](C)CN[C@H](C)[C@@H](O)[C@]1(C)O | > 40 mg/kg |
| < 0.1 µg/mL | 0.78 µg/mL (≈ 1.01 µM) | C=CC[C@@]1(O)[C@H](C)O[C@@H](O[C@H]2[C@H](C)[C@@H](O[C@@H]3O[C@H](C)C[C@H](N(C)C)[C@H]3O)[C@](C)(O)C[C@@H](C)CN[C@H](C)[C@@H](O)[C@](C)(O)[C@@H](CC)OC(=O)[C@@H]2C)C[C@@]1(C)OC | 58 mg/kg |
| 0.1 µg/mL (≈ 0.131 µM) | 0.78 µg/mL (≈ 1.02 µM) | CC[C@H]1OC(=O)[C@H](C)[C@@H](O[C@H]2C[C@@](C)(OC)[C@](C)(O)[C@H](C)O2)[C@H](C)[C@@H](O[C@@H]2O[C@H](C)C[C@H](N(C)C)[C@H]2O)[C@](C)(O)C[C@@H](C)CN(C)[C@H](C)[C@@H](O)[C@]1(C)O | 26 mg/kg |
| 0.78 µg/mL (≈ 0.955 µM) | 3.13 µg/mL (≈ 3.83 µM) | CC[C@H]1OC(=O)[C@H](C)[C@@H](O[C@H]2C[C@@](C)(OC)[C@@](O)(c3cccs3)[C@H](C)O2)[C@H](C)[C@@H](O[C@@H]2O[C@H](C)C[C@H](N(C)C)[C@H]2O)[C@](C)(O)C[C@@H](C)CN[C@H](C)[C@@H](O)[C@]1(C)O | > 80 mg/kg |
| 3.13 µg/mL (≈ 3.86 µM) | 12.5 µg/mL (≈ 15.4 µM) | CC[C@H]1OC(=O)[C@H](C)[C@@H](O[C@H]2C[C@@](C)(OC)[C@@](O)(c3ccccc3)[C@H](C)O2)[C@H](C)[C@@H](O[C@@H]2O[C@H](C)C[C@H](N(C)C)[C@H]2O)[C@](C)(O)C[C@@H](C)CN[C@H](C)[C@@H](O)[C@]1(C)O |  |
| < 0.1 µg/mL | 0.78 µg/mL (≈ 1.04 µM) | CC[C@H]1OC(=O)[C@H](C)[C@@H](O[C@H]2C[C@@](C)(OC)[C@](C)(O)[C@H](C)O2)[C@H](C)[C@@H](O[C@@H]2O[C@H](C)C[C@H](N(C)C)[C@H]2O)[C@](C)(O)C[C@@H](C)CN[C@H](C)[C@@H](O)[C@]1(C)O | 28 mg/kg |
| 0.1 µg/mL (≈ 0.129 µM) | 0.78 µg/mL (≈ 1.01 µM) | C#C[C@@]1(O)[C@H](C)O[C@@H](O[C@H]2[C@H](C)[C@@H](O[C@@H]3O[C@H](C)C[C@H](N(C)C)[C@H]3O)[C@](C)(O)C[C@@H](C)CN(C)[C@H](C)[C@@H](O)[C@](C)(O)[C@@H](CC)OC(=O)[C@@H]2C)C[C@@]1(C)OC | 33 mg/kg |
